Data on two compounds can be found in paper PMC2785155 (The Journal of Biological Chemistry, 2009).

Assay [1] addresses T1, SufBC (Thermotoga maritima, UniProt Q9X188).
T1 sequence (Q9X188 1-246): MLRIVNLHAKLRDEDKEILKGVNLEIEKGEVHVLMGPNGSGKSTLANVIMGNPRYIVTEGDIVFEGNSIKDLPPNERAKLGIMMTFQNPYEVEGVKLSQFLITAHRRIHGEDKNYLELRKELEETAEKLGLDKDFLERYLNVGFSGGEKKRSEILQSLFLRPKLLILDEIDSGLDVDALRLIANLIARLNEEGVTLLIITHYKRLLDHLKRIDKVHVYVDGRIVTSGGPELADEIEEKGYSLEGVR
T1 sequence (Q9X189 1-464 partner): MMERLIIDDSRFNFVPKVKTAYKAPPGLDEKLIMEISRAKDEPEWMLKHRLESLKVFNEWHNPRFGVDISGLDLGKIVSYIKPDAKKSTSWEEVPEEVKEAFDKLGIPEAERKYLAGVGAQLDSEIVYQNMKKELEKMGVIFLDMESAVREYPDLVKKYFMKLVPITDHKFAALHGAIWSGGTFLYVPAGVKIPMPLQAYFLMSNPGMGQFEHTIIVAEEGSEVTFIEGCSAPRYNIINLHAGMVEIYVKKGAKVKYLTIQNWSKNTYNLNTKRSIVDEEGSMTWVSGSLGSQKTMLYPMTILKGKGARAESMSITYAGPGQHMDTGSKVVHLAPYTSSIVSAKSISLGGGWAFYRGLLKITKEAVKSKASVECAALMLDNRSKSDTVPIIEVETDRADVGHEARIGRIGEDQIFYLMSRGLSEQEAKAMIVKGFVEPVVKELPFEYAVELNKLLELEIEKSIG
In words: stopped-flow ADP dissociation trapped by MDCC-ParM. It counts as binding. The following applies: 50 mM Tris-HCl pH 7.5, 100 mM KCl, 5 mM MgCl2, 2 mM dithiothreitol, 20 °C. In a few lines:
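SufBC (13 μM) was preincubated with 4 μM ADP in one stopped-flow syringe. It was rapidly mixed with 80 or 160 μM MDCC-ParM ADP sensor, which traps ADP released from SufBC. ADP dissociation was read from the change in MDCC fluorescence over time.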

Assay [2] addresses T1, SufBC. The settings on record: 50 mM Tris-HCl pH 7.5, 100 mM KCl, 5 mM MgCl2, 2 mM dithiothreitol, 20 °C.

In the case of `Nc1ncnc2c1ncn2[C@@H]1O[C@H](COP(=O)(O)OP(=O)(O)O)[C@@H](O)[C@H]1O` [ADP], the “rate constant (ADP dissociation)” value on SufBC [1] was 0.046 s⁻¹.
On to `Nc1ncnc2c1ncn2[C@@H]1O[C@H](COP(=O)(O)OP(=O)(O)OP(=O)(O)O)[C@@H](O)[C@H]1O` [ATP], for which the “single-turnover stopped-flow, MDCC-PBP and MDCC-ParM sensors” value at SufBC [2] was “study ADP and Pi release during a single turnover of ATP hydrolysis by SufBC”.
